Experimental data from different studies.
Compare with care: the assays were run in different laboratories.
HTR2B: 5-hydroxytryptamine receptor 2B (HTR2B, Homo sapiens, UniProt P41595)
HTR2C: 5-hydroxytryptamine receptor 2C (HTR2C, Homo sapiens, UniProt P28335)

SMILES | target | test | setting | measurement | value
[2H]c1c([2H])c([C@]2([2H])CCCN2C(=O)C(C)(C)Oc2ccc3cn[nH]c3c2)c([2H])c([2H])c1C([2H])([2H])[2H] | Serine/threonine-protein kinase Nek6 (NEK6, Homo sapiens, UniProt Q9HC98) | binding, competition with immobilised ligand | 1 µM | remaining binding | 100%
COc1cc2c3c(c1OC)-c1c(OC)ccc(Cl)c1CC3N(C)CC2 (racemic) | HTR2B | ligand displacement, radioligand | 10 µM | inhibition | 87%
CC(C)CC(=O)OC[C@H]1O[C@@](C#N)(c2ccc3c(N)ncnn23)[C@H](O)[C@@H]1O | Prostaglandin G/H synthase 1 (PTGS1, Homo sapiens, UniProt P23219) | enzyme activity, inhibitor | 20 µM | inhibition | 6%
CC[C@H](C)[C@H](NC(=O)[C@H](CO)NC(=O)[C@H](Cc1ccc(O)cc1)NC(=O)[C@H](CC(=O)O)NC(=O)[C@H](CO)NC(=O)[C@@H](NC(=O)[C@H](Cc1ccccc1)NC(=O)[C@@H](NC(=O)CNC(=O)[C@H](CCC(=O)O)NC(=O)CCNC(=O)C1(c2ccc(Cl)cc2)CCOCC1)[C@@H](C)O)[C@@H](C)CC)C(=O)N[C@@H](C)C(=O)N[C@@H](CCSC)C(=O)N[C@@H](CC(=O)O)C(=O)N[C@@H](CCCCN)C(=O)N[C@H](C(=O)N[C@@H](Cc1c[nH]cn1)C(=O)N[C@@H](CCC(N)=O)C(=O)N[C@@H](CCC(N)=O)C(=O)N[C@@H](CC(=O)O)C(=O)N[C@@H](Cc1ccccc1)C(=O)N[C@H](C(=O)N[C@@H](CC(N)=O)C(=O)N[C@@H](Cc1c[nH]c2ccccc12)C(=O)N[C@@H](CC(C)C)C(=O)N[C@@H](CC(C)C)C(=O)N[C@@H](C)C(=O)N[C@@H](CCC(N)=O)C(=O)NCC(=O)N1CCC[C@H]1C(=O)N[C@@H](CO)C(=O)N[C@@H](CO)C(=O)NCC(=O)N[C@@H](C)C(=O)N1CCC[C@H]1C(=O)N1CCC[C@H]1C(=O)N1CCC[C@H]1C(=O)N[C@@H](CO)C(=O)N[C@@H](CCCCN)C(N)=O)C(C)C)[C@@H](C)CC | Glucagon receptor (Mus musculus, UniProt Q61606) | cAMP, agonist | – | Emax | < 20%
COc1cc2cc3c4c(cc(OC)c(OC)c4c2cc1OC)CCN3C | HTR2C | ligand displacement, radioligand | 10 µM | inhibition | -1%
c1cncc([C@@H]2CCCN2)c1 | Neuronal acetylcholine receptor; alpha3/beta4 (Rattus norvegicus, UniProt P04757+P12392) | ligand displacement, radioligand | 50 µM | inhibition | 69.1%
COc1cc(C(F)(F)F)c(OC)cc1C1CCCNC1 (stereo not drawn) | HTR2C | calcium signal, agonist | – | Emax | 31%
CCOC(=O)Cc1c2c3c(cc(OC)c(OC)c3c3cc(OC)c(OC)cc13)CCN2C | HTR2C | ligand displacement, radioligand | 10 µM | inhibition | 6%
CCCC(NCCc1cc(OC)c(C#N)cc1OC)c1ccccc1O (stereo not drawn) | HTR2C | calcium signal, agonist | – | Emax | 56%
Nc1ncnc2c1ncn2[C@@H]1O[C@H](C[C@@H](N)CC[C@H](N)C(=O)O)[C@@H](O)[C@H]1O | mRNA cap guanine-N(7) methyltransferase (RNMT, Homo sapiens, UniProt O43148) | enzyme activity, inhibitor | 3.125 µM | inhibition | 40.9%
COc1cc2c3c(c1OC)-c1c(OC)ccc(O)c1CC3N(C)CC2 (stereo not drawn) | HTR2C | ligand displacement, radioligand | 10 µM | inhibition | 60%
CN1CCC[C@H]1c1cccnc1 | HTR2B | ligand displacement | 50 µM | inhibition | -8.78%
